Measured values taken from ChEMBL document CHEMBL1123743, “Antisecretory activity of human, dog, and rat metabolites of fenoctimine” (J Med Chem, 1987).
≈ marks a conversion by molar mass, not a printed value. Calls of active or inactive are those of the source. The calls are words filed in the database; no cut-off is given here.

Experiments:
Rattus norvegicus [1] = test: Antisecretory activity was evaluated in acute gastric fistula of rat after peroral administration; format: functional; details: Stomach, po
Procedure, shortened: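 Female Sprague-Dawley rats (120–160 g), food-deprived ≥18 h, given drug or vehicle (0.5% methocel) orally 1 h before surgery. Under ether anesthesia a flanged polyethylene cannula was placed in the fundic stomach. The first 30-min collection was discarded, then two 1-h samples were taken. Volume was measured and acidity titrated to pH 7 with 0.01 N NaOH. ED50 = dose giving 50% inhibition of total acid output vs controls, by least-squares regression.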

Cavia porcellus = species on record: Cavia porcellus; test: Anticholinergic activity was determined in vitro by measuring their effect on the acetylcholine chloride induced contraction of guinea pig ileum; format: functional
Procedure, shortened: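 Ileum was isolated from female guinea pigs (200–500 g) killed with CO2. Acetylcholine chloride was added in rising concentrations up to maximal response. Test compound was given 2 min before the agonist, with antagonism assessed against the maximal acetylcholine dose. Full concentration–response curves were run.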

Rattus norvegicus [2] = test: Antisecretory activity was evaluated in acute gastric fistula of rat after intravenous administration; format: functional; details: Stomach
Rattus norvegicus [3] = test: Antisecretory activity was evaluated in acute gastric fistula of rat after intraperitoneal administration; format: functional; details: Stomach, ip
Rattus norvegicus [4] = test: Antisecretory activity was evaluated in acute gastric fistula of rat after administration of 40 mg/kg; I=inactive; format: functional, organism-based; design: dose 40 mg/kg; details: Stomach

Q: What does the source list for `CN1[C@@H]2CC[C@H]1C[C@@H](OC(=O)C(CO)c1ccccc1)C2` (stereo partly drawn) [ATROPINE]?
A: ED50 (Rattus norvegicus [1]): 1.1 mg/kg; IC50 (Cavia porcellus): 0.0038 mg/L (≈ 0.0131 µM)

Q: Which results are given for `CCCCCCCC/N=C/N1CCC(C(c2ccccc2)c2ccccc2)CC1` [FENOCTIMINE]?
A: ED50 (Rattus norvegicus [1]): 3.9 mg/kg; IC50 (Cavia porcellus): 1.8 mg/L (≈ 4.61 µM); ED50 (Rattus norvegicus [2]): 1.1 mg/kg; ED50 (Rattus norvegicus [3]): 0.6 mg/kg

Q: For `Cl.O.O=C([O-])CCCCCCC/N=C/N1CCC(C(c2ccccc2)c2ccccc2)CC1.O=C([O-])CCCCCCC/N=C/N1CCC(C(c2ccccc2)c2ccccc2)CC1.[Zn+2]`, which IC50 (Cavia porcellus) is on record?
A: The IC50 was 1.2 mg/L.

Q: `CC(=O)CCCCCC/N=C/N1CCC(C(c2ccccc2)c2ccccc2)CC1` was tested. Which ED50 (Rattus norvegicus [1]) did it give?
A: The ED50 was 10.5 mg/kg.

Q: What about the IC50 (Cavia porcellus) of the same molecule?
A: Its IC50 is 2.2 mg/L (≈ 5.44 µM).

Q: And the ED50 (Rattus norvegicus [3])?
A: Its ED50 is 1.5 mg/kg.

Q: With `CCCCCCCC/N=C/N1CCC(C(c2ccccc2)c2ccc(O)cc2)CC1.O=S(=O)(O)c1ccc2ccccc2c1` (stereo not drawn) as the molecule, how does the ED50 (Rattus norvegicus [1]) read?
A: Its ED50 is > 40 mg/kg.

Q: And the IC50 (Cavia porcellus)?
A: The IC50 was 0.96 mg/L.

Q: And the ED50 (Rattus norvegicus [3])?
A: The ED50 was 3.1 mg/kg.

Q: What does the source list for `C/C(CCCCCC/N=C\N1CCC(C(c2ccccc2)c2ccccc2)CC1)=N\O.O=S(=O)(O)c1ccc2ccccc2c1`?
A: ED50 (Rattus norvegicus [1]): 12.5 mg/kg; IC50 (Cavia porcellus): 4.1 mg/L; ED50 (Rattus norvegicus [3]): 8.8 mg/kg

Q: How did the ED50 (Rattus norvegicus [1]) turn out when `CN/C(=N\CCSCc1nc[nH]c1C)NC#N` [CIMETIDINE] was run?
A: Its ED50 is 7.6 mg/kg.

Q: How did the ED50 (Rattus norvegicus [1]) turn out when `CC1(CCCCCC/N=C\N2CCC(C(c3ccccc3)c3ccccc3)CC2)OCCO1.O=C(O)/C=C/C(=O)O` was run?
A: Its ED50 is 4.8 mg/kg.

Q: And the IC50 (Cavia porcellus)?
A: The IC50 was 1.96 mg/L.

Q: What about the ED50 (Rattus norvegicus [3]) of the same molecule?
A: The ED50 was 0.98 mg/kg.

Q: Which results are given for `CCCCCCCC/N=C\N1CCC(C(c2ccccc2)c2ccc(OC)cc2)CC1.O=C(O)/C=C/C(=O)O` (stereo not drawn)?
A: ED50 (Rattus norvegicus [1]): 15.7 mg/kg; IC50 (Cavia porcellus): 1.9 mg/L; ED50 (Rattus norvegicus [3]): 0.63 mg/kg

Q: With `OCCCCCCCC/N=C/N1CCC(C(c2ccccc2)c2ccccc2)CC1` as the molecule, how does the ED50 (Rattus norvegicus [1]) read?
A: Its ED50 is 8.5 mg/kg.

Q: And the IC50 (Cavia porcellus)?
A: Its IC50 is 0.29 mg/L (≈ 0.713 µM).

Q: What about the ED50 (Rattus norvegicus [2]) of the same molecule?
A: Its ED50 is 9.7 mg/kg.

Q: And the ED50 (Rattus norvegicus [3])?
A: The ED50 was 0.44 mg/kg.

Q: With `COC(=O)CCCCCCC/N=C/N1CCC(C(c2ccccc2)c2ccccc2)CC1.O=C(O)/C=C/C(=O)O` as the molecule, how does the ED50 (Rattus norvegicus [1]) read?
A: The ED50 was 10.1 mg/kg.

Q: What about the IC50 (Cavia porcellus) of the same molecule?
A: The IC50 was 0.3 mg/L.

Q: What about the ED50 (Rattus norvegicus [2]) of the same molecule?
A: The ED50 was 4.7 mg/kg.

Q: Which ED50 (Rattus norvegicus [1]) does the source give for `OCCCCCC/N=C/N1CCC(C(c2ccccc2)c2ccccc2)CC1` here?
A: Its ED50 is 11.2 mg/kg.

Q: And the IC50 (Cavia porcellus)?
A: Its IC50 is 0.26 mg/L (≈ 0.687 µM).

Q: And the ED50 (Rattus norvegicus [2])?
A: Its ED50 is 4.5 mg/kg.

Q: What about the ED50 (Rattus norvegicus [3]) of the same molecule?
A: The ED50 was 2 mg/kg.

Q: With `CC(O)CCCCCC/N=C/N1CCC(C(c2ccccc2)c2ccccc2)CC1` (stereo not drawn) as the molecule, how does the ED50 (Rattus norvegicus [1]) read?
A: Its ED50 is 8.9 mg/kg.

Q: What about the IC50 (Cavia porcellus) of the same molecule?
A: Its IC50 is 1.7 mg/L (≈ 4.18 µM).

Q: How did the ED50 (Rattus norvegicus [4]) turn out when `O=CN1CCC(C(c2ccccc2)c2ccccc2)CC1` was run?
A: Its ED50 is “inactive”.

Q: What about the IC50 (Cavia porcellus) of the same molecule?
A: The IC50 was 21.9 mg/L (≈ 78.4 µM).
